Activity calls are given as the source filed them. The rule behind the calls is not given here. *1 amine or outer side, *2 acyl side, *3 side chain or, on linkers, in order; H or OH if unused. Where a SMILES comes first, the peptide text is derived from it. Bridges are numbered along the chain shown (N, C = ends). [ ]: non-standard residue; d: D form. The star is where a group is joined. Ahp(3S,6R)alloIle = CC[C@@H](C)[C@@H](C(=O)[*:2])N1C(=O)[C@@H](N[*:1])CC[C@H]1O; Propanoyl(2R-OMe,3-OSO3H) = CO[C@H](COS(=O)(=O)O)C(=O)*; NMeTyr(3-Br,OMe) = CN[C@@H](Cc1ccc(OC)c(Br)c1)C(=O)O; Cit = NC(=O)NCCC[C@H](N)C(=O)O; Butyryl = CCCC(=O)*
Experiments:
Homo sapiens [1] = species on record: Homo sapiens; test: (§1) Inhibition of chymotrypsin (unknown origin) assessed as reduction in conversion of N-benzoyl-L-tyrosine ethyl ester to N-benzoyl-L-tyrosine incubated for 3 mins measured for 30 secs by spectrophotometric method
NCI-H460 = test: Antiproliferative activity against human NCI-H460 cells up to 3 uM after 72 hrs by MTT assay; assay type: functional, cell-based
Summary of the method: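 NCI-H460 cells exposed for 72 h to 30 nM–3 μM compound from DMSO stocks, final DMSO 0.1%; apratoxin A (30 nM) positive control; MTT viability end-point, vehicle-treated cells set as 100%.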

Trypsin = Trypsin (Homo sapiens, UniProt P07477+P07478+P35030); test: Inhibition of trypsin (unknown origin) assessed as reduction in conversion of N-benzoyl-L-arginine ethyl ester hydrochloride to N-benzoyl-L-arginine incubated for 5 mins measured for 30 secs by spectrophotometric method; assay type: protein assay
[2] = as §1; parameters: species or system Homo sapiens
Homo sapiens [3] = species on record: Homo sapiens; test: Selectivity ratio of IC50 for chymotrypsin (unknown origin) to IC50 for trypsin (unknown origin)
HeLa = test: Antiproliferative activity against human HeLa cells up to 3 uM after 72 hrs by MTT assay; assay type: functional, cell-based

Row | SMILES | inhibition (Homo sapiens [1]) | Activity (NCI-H460) | inhibition (Trypsin) | IC50 [2] [nM] | Ratio IC50 (Homo sapiens [3]) | IC50 (Trypsin) [nM] | Activity (HeLa)
1 | CCCC(=O)N[C@H](CCC(N)=O)C(=O)N[C@@H]1C(=O)N[C@@H](CCCNC(N)=O)C(=O)N[C@H]2CC[C@@H](O)N(C2=O)[C@@H]([C@H](C)CC)C(=O)N(C)[C@@H](Cc2ccc(OC)c(Br)c2)C(=O)N[C@@H](C(C)C)C(=O)O[C@@H]1C (Butyryl-[dQ]T[Cit][Ahp(3S,6R)alloIle][NMeTyr(3-Br,OMe)]V; ester 2-C) | Active | Active | Active |  |  |  | 
2 | CC[C@@H](C)[C@H]1C(=O)N(C)[C@@H](Cc2ccc(OC)c(Br)c2)C(=O)N[C@@H]([C@@H](C)CC)C(=O)O[C@H](C)[C@H](NC(=O)[C@@H](NC(=O)[C@@H](COS(=O)(=O)O)OC)C(C)C)C(=O)N[C@@H](CCCCN)C(=O)N[C@H]2CC[C@@H](O)N1C2=O |  | inactive |  | 1400 | 19 | 72 | inactive
3 | CC[C@@H](C)[C@H]1C(=O)N(C)[C@@H](Cc2ccc(OC)c(Br)c2)C(=O)N[C@@H]([C@@H](C)CC)C(=O)O[C@H](C)[C@H](NC(=O)[C@H](NC(=O)[C@H](O)COS(=O)(=O)O)C(C)C)C(=O)N[C@@H](CCCCN)C(=O)N[C@H]2CC[C@@H](O)N1C2=O |  | inactive |  | > 10000 | 10 to 66 | 160 | inactive
4 | CC[C@@H](C)[C@H]1C(=O)N(C)[C@@H](Cc2ccc(OC)c(Br)c2)C(=O)N[C@@H]([C@@H](C)CC)C(=O)O[C@H](C)[C@H](NC(=O)[C@H](NC(=O)[C@@H](COS(=O)(=O)O)OC)C(C)C)C(=O)N[C@@H](CCCCN)C(=O)N[C@H]2CC[C@@H](O)N1C2=O |  | inactive |  | > 10000 | 10 to 66 | 190 | inactive
5 | CC[C@@H](C)[C@H]1C(=O)N(C)[C@@H](Cc2ccc(OC)c(Br)c2)C(=O)N[C@@H]([C@@H](C)CC)C(=O)O[C@H](C)[C@H](NC(=O)[C@H](NC(=O)[C@@H](COS(=O)(=O)O)OC)C(C)C)C(=O)N[C@@H](CCCNC(=N)N)C(=O)N[C@H]2CC[C@@H](O)N1C2=O |  | inactive |  | > 10000 | 10 to 66 | 150 | inactive
6 | CC[C@@H](C)[C@H]1C(=O)N(C)[C@@H](Cc2ccc(OC)c(Br)c2)C(=O)N[C@@H]([C@@H](C)CC)C(=O)O[C@H](C)[C@H](NC(=O)[C@@H](NC(=O)[C@@H](COS(=O)(=O)O)OC)[C@@H](C)CC)C(=O)N[C@@H](CCCCN)C(=O)N[C@H]2CC[C@@H](O)N1C2=O ({Propanoyl(2R-OMe,3-OSO3H)}-ITK[Ahp(3S,6R)alloIle][NMeTyr(3-Br,OMe)]I; ester 2-C) |  | inactive |  | > 10000 | 10 to 66 | 1000 | inactive
